Source: publication PMC2963086 (Analytical biochemistry, 2010)
Values joined by “and” are separate entries in the source; they are usually repeats but may differ in a detail not shown here. Equal entries are not always repeated. Where two headings read alike, the source gives them in different places.

Columns and labels:
[1] = molecular target: T1, Formate dehydrogenase (FDH) (Candida boidinii, UniProt O13437); experiment: Enzymatic reaction assay, initial rates; type: biochemical
T1 sequence (O13437 1-364): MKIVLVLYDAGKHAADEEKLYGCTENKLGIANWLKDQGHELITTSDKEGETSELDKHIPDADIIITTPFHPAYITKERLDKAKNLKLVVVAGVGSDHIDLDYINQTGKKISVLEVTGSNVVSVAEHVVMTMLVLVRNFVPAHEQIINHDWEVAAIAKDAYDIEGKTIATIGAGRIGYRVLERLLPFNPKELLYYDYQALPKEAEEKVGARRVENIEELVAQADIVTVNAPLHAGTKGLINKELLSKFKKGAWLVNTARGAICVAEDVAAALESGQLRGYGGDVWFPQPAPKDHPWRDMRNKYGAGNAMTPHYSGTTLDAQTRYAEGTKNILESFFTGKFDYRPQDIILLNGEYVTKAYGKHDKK

[2] = system: Glucose dehydrogenase (GDH); experiment: Enzymatic reaction assay, initial rates; type: biochemical, Bacillus megaterium
How it was run: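 Commercial Bacillus megaterium GDH in a 1 mL UV cuvette with 0.1 M phosphate buffer, pH 7.5, and azo-NAD+ as coenzyme. Initial rates taken over 2 min from the absorbance rise at 340 nm (azo-NADH). Km and kcat obtained by fitting rates against azo-NAD+ concentration to the Michaelis–Menten equation, with Vmax = [E]·kcat.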

[3] = molecular target: T1, Formate dehydrogenase (FDH); experiment: ITC binding of azo-NAD^+ to formate dehydrogenase; conditions: Kd (Binary), FDH binary complex, pH 7.5
How it was run: (§1)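 Isothermal titration calorimetry at pH 7.5 with commercial enzymes: Candida boidinii FDH and porcine heart mitochondrial MDH. Titrations of azo-NAD+ with enzyme; for the MDH ternary complex, malate is present. Heats of dilution subtracted from raw heats. Integrated heats fitted to a single-site binding model to give Kd.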

[4] = molecular target: T2, Malate dehydrogenase (MDH) (Sus scrofa, UniProt P00346); experiment: ITC binding of azo-NAD^+ to malate dehydrogenase; type: Porcine heart mitochondria (sus scrofa); conditions: pH 7.5
T2 sequence (P00346 25-338): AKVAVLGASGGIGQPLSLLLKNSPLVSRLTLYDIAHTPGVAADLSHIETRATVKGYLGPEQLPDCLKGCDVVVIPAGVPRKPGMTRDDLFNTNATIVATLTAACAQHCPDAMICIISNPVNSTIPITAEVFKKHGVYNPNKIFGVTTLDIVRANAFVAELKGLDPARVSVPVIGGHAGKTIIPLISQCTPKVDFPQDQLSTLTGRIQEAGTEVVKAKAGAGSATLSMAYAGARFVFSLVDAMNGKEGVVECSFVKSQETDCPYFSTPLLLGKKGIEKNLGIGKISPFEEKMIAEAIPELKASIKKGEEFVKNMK
How it was run: as §1

[5] = molecular target: Glucose dehydrogenase (GDH); experiment: Fluorescence titration; type: binding, Bacillus megaterium; conditions: read-out: Kd (Binary); GDH binary complex; fluorescence experiments; pH 7.5
[6] = molecular target: T2, Malate dehydrogenase (MDH); experiment: Enzymatic reaction assay, competitive inhibition, initial rates; type: biochemical, Porcine heart mitochondria (sus scrofa)
[7] = Stability in phosphate buffer by UV absorbance ratio 260/303 nm; type: physicochemical; conditions: phosphate buffer pH 7.5, 24 hrs, 25 °C
[8] = Solubility of the solid analog; type: physicochemical; conditions: phosphate buffer and methanol at room temperature
[9] = molecular target: T2, Malate dehydrogenase (MDH); conditions: native NAD^+, 37; cited from earlier work
[10] = molecular target: T1, Formate dehydrogenase (FDH); conditions: native NAD^+, cited from earlier work
[11] = system: Glucose dehydrogenase (GDH); conditions: native NAD^+; cited from earlier work
[12] = system: formate dehydrogenase (FDH); conditions: azide anion with FDH; cited from earlier work
[13] = substrate: [N-]=[N+]=Nc1ccc[n+]([C@@H]2O[C@H](COP(=O)([O-])OP(=O)(O)OC[C@H]3O[C@@H](n4cnc5c(N)ncnc54)[C@H](O)[C@@H]3O)[C@@H](O)[C@H]2O)c1; experiment: Enzymatic reaction assay, initial rates; type: biochemical, Candida boidinii; conditions: other: FDH, azo-NAD^+ as substrate, 0.1 M phosphate buffer pH 7.5
[14] = azo-NAD^+ as substrate, 0.1 M phosphate buffer pH 7.5

## [N-]=[N+]=Nc1ccc[n+]([C@@H]2O[C@H](COP(=O)([O-])OP(=O)(O)OC[C@H]3O[C@@H](n4cnc5c(N)ncnc54)[C@H](O)[C@@H]3O)[C@@H](O)[C@H]2O)c1 [azo-NAD^+]
[1]
  behaviour as substrate or inhibitor: substrate
[2]
  behaviour as substrate or inhibitor: substrate
[2]; [14]
  Km: 72 µM
  kcat: 344 s⁻¹
[3]
  Kd: 63 µM
[4]; Kd (Binary), MDH binary complex
  Kd: 152 µM
[4]; Kd (Ternary), MDH ternary complex with substrate malate
  Kd: 70 µM
[5]
  Kd: 300 µM
[6]
  Ki: 83 µM
[6]; MDH
  behaviour as substrate or inhibitor: competitive inhibitor
[7]
  stability (ratio of UV absorbance 260 nm/303 nm unchanged): stable
[8]
  solubility: soluble

## NC(=O)c1ccc[n+]([C@@H]2O[C@H](COP(=O)([O-])OP(=O)(O)OC[C@H]3O[C@@H](n4cnc5c(N)ncnc54)[C@H](O)[C@@H]3O)[C@@H](O)[C@H]2O)c1 [NAD^+, nicotinamide adenine dinucleotide]
[9]
  Km: 140 µM
[10]; Candida Boidinii FDH
  kcat (turnover number): 3.7 s^−1 and 3.7 ^c s^−1
[10]; FDH
  Km: 90 µM
[11]
  Km: 370 µM
  kcat: 390 ^d s^−1
[6]; MDH, native NAD^+, no reference given
  kcat: 45 s⁻¹

## [N-]=[N+]=[N-] [azide anion]
[12]
  binding constant: nanomolar

B1: Formate dehydrogenase (FDH) ([Candida] boidinii) (protein)
chain: T1 sequence (O13437 1-364)
[13]
  Km: 378 µM
  kcat: 7.5 s⁻¹
